One compound from publication PMC12466149 (eBioMedicine, 2025) can be followed below.

For data set [1], the system named is SH-SY5Y APPSWE cells. The data set can be described thus: Mitochondrial stress test. It is filed as cell-based, human. As to conditions: rotenone 256 nM. The essentials: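 For SH-SY5Y cells stably expressing APPSWE, cells were held 1 h at 37 °C without CO2 in XF DMEM pH 7.4 (1 mM pyruvate, 2 mM glutamine, 10 mM glucose). OCR was recorded basally, then after oligomycin A and FCCP (each titrated over 0.5–3 μM) and 0.5 μM rotenone plus 0.5 μM antimycin A. Hoechst (5 μM final) was used for cell-count normalisation. SRC = maximal minus basal OCR.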

Data set [2] deals with MC65 Tet-Off cells (Aβ expressed). The data set can be described thus: Protection against Aβ toxicity in MC65 Tet-Off cells. It is filed as cell-based, human. The note with it: any concentration of rotenone; data not shown. The essentials: (§1)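 MC65 human neuroblastoma cells in high-glucose DMEM with 10% FBS, 1 mM pyruvate and nonessential amino acids, 5% CO2, 37 °C. Tet-Off (Aβ expressed) cells got test compound at 2 nM–5 μM, optionally after 30 min pretreatment with 32 nM rotenone. Tet-On cells got vehicle or 32 nM rotenone. Viability at 3 days by MTT: 0.25 mg/ml, 4 h at 37 °C, solubilised in HCl/isopropanol, read at 570 nm. Tet-On vehicle set as 100%.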

Data set [3] relates to MC65 Tet-On cells. Description: Cytotoxicity in MC65 Tet-On cells. The note with it: 32 nM rotenone. The class given is cell-based, human. The gist of the method: as §1
The test system of data set [4] is mitochondrial complex I (mtCI). Description: mtCI activity in isolated brain mitochondria. It is filed as biochemical, mouse. The note with it: 1 μM rotenone. The essentials:
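Mouse brain mitochondria isolated by differential centrifugation (5900×g 4 min, then 12,000×g 10 min, 4 °C) in mannitol/sucrose/HEPES-Tris/EGTA medium, pH 7.4, with BSA and 0.02% digitonin. Complex I activity measured spectrophotometrically at 25 °C as oxidation of 0.15 mM NADH at 340 nm. Buffer: sucrose/Tris-HCl pH 7.5/KCl with 10 μM cytochrome c, 40 μg/ml alamethicin and 1 mM MgCl2.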

Data set [5] deals with MC65 Tet-On cells. Description: Real-time respirometry. The class given is cell-based, human.

“Also recorded” adds a separate entry of the source.

For `C=C(C)[C@H]1Cc2c(ccc3c2O[C@@H]2COc4cc(OC)c(OC)cc4[C@@H]2C3=O)O1` [rotenone], the “Spare respiratory capacity (SRC)” value in data set [1] is listed as “did not improve SRC”. For the same compound, the “Protection against Aβ toxicity” value in data set [2] is “did not protect”. Besides, in data set [3], the Cytotoxicity entry is given as “show no toxicity; also recorded: did not induce cell death”. In addition, the “mtCI inhibition (in words)” value in data set [4] is “complete inhibition; also recorded: completely inhibits”. In data set [5] (32 nM rotenone, within 30 min), the “Reduction of OCR” value was 50%. Moreover, the Effect on respiration entry in data set [5] (kinetic injection) is listed as “immediately blocked respiration”.
